The list is not random: actives were taken first. Their share in the collection is about 4%.
Yeast growth inh: yeast BB579 growth reduction in restrictive medium; hit rate 0.51% among 140,000; S. cerevisiae BB579 growth, OD615, 48 h; inhibition, % at 10 µM;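 active = inhibition above a set limit, 3 SD over the mean compound inhibition, cut at about 44% in these data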
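System: DeaD yeast strain BB579; buffer or medium: CSMM-D dextrose restrictive medium; technique: OD at 615 nm; schedule: 4 h cell preincubation, 48 h compound exposure, 30 °C humidified; doses: single 10 µM dose; controls: amphotericin B 10 µg/mL, positive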
MDM2 E3 inh: inhibitors of human Mdm2 E3 ubiquitin ligase. cell-based MDM2 ubiquitination luciferase reporter, 2 h; 0 = plate control, 100 = twice control, blank-subtracted. signal enhancement, % at 5 µM. hit rate 0.11% among 210,000;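 active = signal enhancement of 30% or more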;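 note: luminescence tracks abundance of the self-degrading MDM2-luciferase fusion protein; higher signal means inhibition of MDM2 E3 ligase activity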
Target sequence (Q00987 whole entry, looked up, the tested form may be a part): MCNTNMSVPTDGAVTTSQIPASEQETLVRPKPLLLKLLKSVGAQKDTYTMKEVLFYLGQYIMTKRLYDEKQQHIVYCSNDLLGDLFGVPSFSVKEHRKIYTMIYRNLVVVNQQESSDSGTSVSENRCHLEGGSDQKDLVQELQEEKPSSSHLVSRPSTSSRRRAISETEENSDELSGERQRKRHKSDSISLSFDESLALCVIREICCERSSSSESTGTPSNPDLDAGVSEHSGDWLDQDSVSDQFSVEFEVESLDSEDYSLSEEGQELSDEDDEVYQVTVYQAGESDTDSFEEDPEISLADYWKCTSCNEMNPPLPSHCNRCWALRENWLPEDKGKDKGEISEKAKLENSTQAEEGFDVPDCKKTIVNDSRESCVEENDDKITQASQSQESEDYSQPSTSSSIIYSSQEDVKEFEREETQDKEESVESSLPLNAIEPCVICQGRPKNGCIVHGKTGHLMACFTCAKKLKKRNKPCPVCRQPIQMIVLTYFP
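Test system: stable mammalian line carrying autodegrading MDM2–luciferase fusion reporter; quantity: 2000 cells in each well; times: 4 h cell settling then 2 h compound exposure, 37 °C; detection: luminescence with SteadyLite reagent, 15 min at room temperature; evaluation: percent signal gain over controls, blank-subtracted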
Yeast lifespan up: yeast lifespan extension | S. cerevisiae growth with nicotinamide, OD615; deaD strain in restrictive glucose medium | inhibition of the nicotinamide effect, % at 10 µM | hit rate 0.68% among 130,000;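 active = inhibition above a set limit, placed 3 SD over the median of all compounds, cut at about 26% in these data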;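 note: 0% = nicotinamide-treated wells and 100% = cells grown without nicotinamide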
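Buffer or medium: CSMM-D glucose medium, restrictive; test system: modified budding yeast, DeaD strain; compound: single dose 10 µM compound, 0.25% DMSO; schedule: culture preincubation 4 h, compound exposure 48 h, both 30 °C; detection: optical density (absorbance) at 615 nm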
Measles CPE: protection of cells from measles virus; protection (pct of control), % at 4 µM; hit rate 1.5% among 140,000; Measles virus-infected cells, CPE protection, absorbance; in the data active = protection mostly above about 24%, no sharp cut-off; inactive = mostly below about 26%
INS promoter inh: TRM-6 insulin promoter activity inhibition | TRM-6 cells, insulin promoter-eGFP reporter, imaging; reporter expression induced with tamoxifen | inhibition, % at 2 µM | hit rate 0.9% among 130,000 | AID 1273;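 active = inhibition above the mean plus 3 SD, with well images judged a real hit on visual review, cut at about 60% in these data, passing the limit was not always enough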
RAM network inh: inhibitors of the yeast RAM network. inhibition, % at 50 µM. S. cerevisiae dse1pr::URA3 reporter, 5-FOA growth OD615, 2 d; analog-sensitive cbk1-as2 kinase mutant strain. hit rate 1.8% among 190,000. AID 868;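 active = inhibition above a set limit, 3 SD over mean compound inhibition, cut at about 8.4% in these data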;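 note: 0% = DMSO-only wells with no growth and 100% = 10 µM 1-NA-PP1 full growth; inhibition rescues growth on 5-FOA so higher OD means more RAM inhibition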
* hit, by the source's call; / = no result shown.

SMILES | Yeast growth inh | MDM2 E3 inh | Yeast lifespan up | Measles CPE | INS promoter inh | RAM network inh
O=C(NCC1CCCO1)c1onc(CSc2ccc(F)c(F)c2)c1C(=O)O (stereo not given) | -16 | -20 | -4 | 3 | -3 | 1
CCCc1c(O)nc(SCCN(CC)CC)n(C(=O)c2ccccc2)c1=O | -58 | 6 | -11 | 8 | / | -1
Clc1ccccc1N/N=C/c1ccc2c(c1)OCO2 | 90* | -8 | -7 | 10 | 64* | 0
CC(C)NS(=O)(=O)c1ccc(NC(=O)CCc2ccccc2)cc1 | -2 | -14 | -12 | 11 | 14 | 0
CCC(C)NC(=O)CSc1nnc(-c2cc(-c3cccs3)nc3ccccc23)o1 (stereo not given) | -36 | -6 | -13 | 23 | 9 | 5
COc1ccc(-c2n(Cc3ccccc3)c3ccccc3[n+]2Cc2ccccc2)cc1 | / | -23 | / | / | -100 | 3
COc1cc([N+](=O)[O-])ccc1NC(=O)CCCOc1ccccc1 | -35 | -16 | -9 | 2 | -58 | 2
O=C(C1CCN(c2nnc(-n3cccc3)s2)CC1)N1CCOCC1 | -28 | -15 | 0 | 4 | 100* | 2
COc1ccc(/C=N/Nc2nc(Nc3ccccc3)nc(N3CCCCC3)n2)cc1OC | -49 | -15 | -11 | 5 | -2 | 0
CCOc1ccc2nc(SCC)[nH]c2c1 | 0 | -5 | -31 | 24 | 86* | 1
CC1(C)Cc2c(C#N)c(NCCc3ccccc3)nc(-c3ccco3)c2CO1 | -55 | -9 | -20 | 53* | 0 | 5
O=[N+]([O-])c1cc2c(cc1/C=N/NS(=O)(=O)c1ccc(Br)cc1)OCO2 | / | -11 | / | / | / | 7
CN(C)c1ccc(/C=C(/C(=O)c2ccc(Cl)cc2Cl)n2cncn2)cc1 | 3 | 7 | 17 | 16 | 41 | 1
CCCNC(=O)OC[C@H]1O[C@H](CCO/N=C/C[C@@H]2C=C[C@H](OC(C)=O)[C@@H](COC(C)=O)O2)C=C[C@@H]1Oc1ccc(OC)cc1 | -22 | / | -3 | 20 | -5 | 1
O=C(COC(=O)c1ccncc1)Nc1ccccc1 | / | -8 | / | / | 44 | 2
COc1ccc(-c2n[nH]c(C)c2-c2ccc(Cl)cc2)c(O)c1 | 100* | 1 | -17 | 1 | 8 | 0
COc1ccc(OC)c(Nc2nc(-c3ccccc3O)nc3ccccc23)c1 | / | -20 | / | / | / | 9.7*
CC(=O)c1ccc(N2CCN(C(=O)CCCc3nc4ccccc4s3)CC2)cc1 | -34 | 1 | 2 | 5 | 22 | 9.3*
Cc1ccc(NC(=O)Cn2cnc3c(nnn3Cc3ccc(F)cc3)c2=O)cc1 | / | -16 | / | / | -5 | 0
Cc1ccc(Nc2nnc(SC/C(O)=C(\C#N)c3nc4ccccc4[nH]3)s2)c(C)c1 | -18 | 5 | -2 | 1 | / | 2
O=C(NCc1ccccc1)c1cccc(COc2cc(Cl)ccc2Cl)c1 | -46 | 2 | 6 | 44* | / | 8
COc1ccc(S(=O)(=O)NCCSCc2ccccc2C)cc1Br | -43 | -3 | -5 | 22 | 31 | 9.9*
Cc1nccn1-c1ccc(C(F)(F)F)cc1[N+](=O)[O-] | / | -5 | / | / | 73* | -1
COc1cc2c(cc1NC(=O)Nc1ccc(F)cc1)oc1ccccc12 | -39 | -2 | -3 | 5 | 11 | 3
CCCOc1ccc(/C=N/Nc2cccc([N+](=O)[O-])c2)c(O)c1 | -65 | -3 | -1 | 5 | / | 8.9*
SMILES | Yeast growth inh | MDM2 E3 inh | Yeast lifespan up | Measles CPE | INS promoter inh | RAM network inh
O=[N+]([O-])c1c(Nc2ccccc2)ccc2nonc12 | -30 | -7 | -12 | 28* | 58 | -1
CC(C)(CC(=O)O)CC(=O)NNc1ncccc1C#N | / | -3 | / | / | / | /
N#CC1=C(N)N2C(=C(C#N)C1c1ccc(Br)cc1)Nc1ccccc12 (stereo not given) | -17 | -42 | -3 | 14 | / | 6
CCOC(=O)Cc1csc(/N=C/c2c(O)n(-c3ccccc3C(F)(F)F)c(=O)c3ccccc23)n1 | -62 | -1 | -1 | 5 | 40 | 4
O=C(CSc1ccccc1)NCc1cccnc1 | -16 | 0 | -15 | 40* | / | 1
O=C(Nc1ccncc1)Nc1ccncc1 | / | 41* | / | / | -77 | 3
COc1ccc(S(N)(=O)=O)cc1C(=O)NCCCN1CCN(c2ccc(C)cc2)CC1 | -22 | -4 | 58* | 5 | 42 | 0

Assay outcomes deposited in PubChem BioAssay by several laboratories.
